GPR7 antagonist = antagonists of human GPR7 (neuropeptides B/W receptor 1); P48145; inhibition, % at 4.4 µM; 290,000 compounds, 1.1% hits; GPR7-expressing cells, fluorescence antagonist assay; in the data active = inhibition above about 16%, passing the limit was not always enough;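 note: cells stimulated with the agonist NPW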
Target sequence (P48145 whole entry, looked up): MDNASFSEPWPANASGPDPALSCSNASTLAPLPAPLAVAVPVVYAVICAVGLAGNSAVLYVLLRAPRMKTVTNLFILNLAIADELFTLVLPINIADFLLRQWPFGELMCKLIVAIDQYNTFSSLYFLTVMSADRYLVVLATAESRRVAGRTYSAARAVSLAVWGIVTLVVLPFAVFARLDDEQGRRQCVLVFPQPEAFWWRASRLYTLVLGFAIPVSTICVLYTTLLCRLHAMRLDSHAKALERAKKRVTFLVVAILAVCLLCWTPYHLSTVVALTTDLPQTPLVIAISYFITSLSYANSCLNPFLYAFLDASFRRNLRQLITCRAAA
CHO parental Ca = counter-screen: ATP calcium response change in parental CHO cells. parental CHO-K1, ATP-induced calcium, Fluo-8 fluorescence. inhibition, % at 5.6 µM. 330,000 compounds, 0.63% hits;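 active = inhibition above that plate's mean sample inhibition plus 3 SD, cut at about 26% in these data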
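Material: parental CHO cells / Compound: single nominal dose of 5.6 µM per compound / Signal: Fluo-8 fluorescence / Replicates: singlicate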
MPTP block = permeability transition pore inhibition. 360,000 compounds, 1.4% hits. isolated mouse mitochondria, Ca2+ swelling absorbance, 30 min. inhibition, % at 10 µM;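 active = inhibition of 50% or more, scaled per plate between neutral and stimulator controls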
OX1R antag-1 = antagonists of human orexin 1 receptor (OX1R); 330,000 compounds, 1.8% hits; inhibition, % at 6.6 µM; OX1R-expressing cells, FRET antagonist read-out; AID 485270; in the data active = inhibition mostly above about 38%, no sharp cut-off; inactive = mostly below about 40%
OX1R antag-2 = human HCRTR1 antagonism | CHO/OX1R cells, Fluo-8 calcium fluorescence, orexin A | inhibition, % at 5 µM | 330,000 compounds, 0.43% hits | AID 434989;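 active = inhibition above its plate's threshold, mean inhibition of all tested compounds on the plate plus 3 SD, cut at about 37% in these data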
Numbers stand for hits; . = inactive; / = no result given. Only some compounds are listed: those with a hit (about 3.8% of all), similar ones and a draw of the others.

SMILES	GPR7 antagonist	CHO parental Ca	MPTP block	OX1R antag-1	OX1R antag-2
COc1ccc(CCNC(=O)COC(=O)/C=C/c2ccc3c(c2)OCO3)cc1	/	32	.	.	.
CCn1cc(/C=C(\NC(=O)c2cc(OC)c(OC)c(OC)c2)C(=O)N2CCOCC2)c2ccccc21	/	/	.	/	/
Cc1cn([C@H]2C[C@H](O)[C@@H](/C=C/C(=O)NCc3ccco3)O2)c(=O)[nH]c1=O	/	/	.	/	/
O=C(NNc1c2ccccc2nc2ccccc12)c1cccc(O)c1	.	.	.	.	.
O=C(COC(=O)c1ccccc1Nc1ccccc1)c1ccccc1	.	.	.	.	43
C/C(CC(=O)Nc1cccc2c1CCCC2)=N\NC(=O)c1cccc2ccccc12	.	.	.	.	.
Cc1ccc2nsnc2c1S(=O)(=O)N1CCN(C(=O)C2CCCO2)CC1 (stereo not given)	.	.	.	69	.
Cn1c(C(=O)OCC(=O)NCc2ccco2)cc2sccc21	.	.	.	.	.
COCCn1c(-c2ccc(F)cc2)nc2cccnc21	.	.	.	.	.
O=S(=O)(O)c1nc2ccccc2[nH]1	.	.	.	.	.
CCOC(=O)C1=C(C)Nc2ccccc2N/C1=N\S(=O)(=O)c1ccc(Cl)cc1	/	.	.	30	.
CN(CC(=O)Nc1cccc([N+](=O)[O-])c1)S(=O)(=O)c1ccccc1	.	.	.	.	.
CC1CCCC(C)N1C(=O)Cc1ccccc1 (stereo not given)	.	.	.	.	.
CC(OC(=O)c1ccc2c(c1)OCO2)C(=O)NC1CCCCC1C (stereo not given)	/	/	.	/	/
CCCc1nnc2n1N=C(c1ccc([N+](=O)[O-])cc1)CS2	.	.	.	45.3	.
O=C(Nc1ccc(-c2nc3ccccc3[nH]2)cc1)c1ccccc1NS(=O)(=O)c1ccc(F)cc1	.	.	.	53	.
N#Cc1ccc(OCC(=O)OCC(=O)NC2CC2)cc1	/	.	.	.	.
Cc1cccc(C(=O)Nc2cccc3c2CCCC3)c1	.	.	.	.	.
N=c1c(C(=O)NCC2CCCO2)cc2c(=O)n3ccccc3nc2n1Cc1ccc(F)cc1 (stereo not given)	.	.	.	54	.
CCN(CC)Cc1c(O)ccc2c(-c3ccccc3)cc(=O)oc12	.	.	.	61	.
COc1ccc(S(=O)(=O)N2CCOCC2)cc1NC(=O)c1sccc1C	/	.	.	.	.
C=CCC[C@@H](Cc1ccc(F)cc1)C(=O)OC[C@@H]1CCCN1C(=O)[C@@H](CC=C)CC(=O)N[C@@H](CO)Cc1ccccc1	/	.	.	.	.
CN(Cc1cccs1)C(=O)c1ccc(S(=O)(=O)NCc2ccco2)cc1	.	.	.	.	.
COc1ccccc1C(=O)OCC(=O)NC1CCCC1	.	.	.	.	.
CC(C)(C)c1ccc(OCCCC(=O)Nc2nnc(C3CC3)s2)cc1	/	/	.	/	/
SMILES	GPR7 antagonist	CHO parental Ca	MPTP block	OX1R antag-1	OX1R antag-2
COc1cc(-c2nc3ccccn3c2NCc2ccccc2)ccc1SC1CCCCC1	/	62	.	.	.
Cc1ccc(OCC(=O)NNC(=O)c2ccc3c(=O)n4c(nc3c2)CCC4)cc1	/	.	.	.	.
COc1ccc(N2C(=O)CN(Cc3cc(OC)c(OC)c(OC)c3)C2=S)cc1	.	.	.	47	.
C[C@H](NC(=O)c1[nH]cnc1C(=O)Nc1ccccc1F)c1ccccc1	/	/	.	/	/
C=CCNc1nc(NCc2cccc(OC)c2)c2sc(-c3ccccc3)cc2n1	/	/	.	/	/
Cc1ccc(-n2c(-c3ccc(Br)cc3)c[n+]3c2CCc2ccc4cccnc4c2-3)cc1	65.0	83.7	.	.	90.2
COc1ccc(CCNC(=O)CSc2ccc3ccccc3c2)cc1OC	.	.	.	64	.
Cc1cccc(C(=O)N[C@H](C(=O)Nc2nc3ccc(S(C)(=O)=O)cc3s2)C(C)C)c1	.	.	.	.	.
CC(C)(/C=N/NC(=O)CSCc1ccc(Cl)cc1)CCC#N	.	.	.	.	.
O=C(NC1=NCCS1)c1ccc([N+](=O)[O-])cc1Cl	.	.	.	49.4	.
Cc1ccccc1NC(=O)CSc1nnc2ccc(-c3ccccn3)nn12	/	.	.	55	.
COc1ccccc1NC(=O)COC(=O)COc1cccc2c1OC(C)(C)C2	/	.	.	.	.
O=C(O)CSc1c2ccccc2cc2ccccc12	.	.	.	53.8	.
CS(=O)(=O)NCCSc1nnnn1-c1ccccc1	18.3	.	.	.	.
Cn1nnnc1SCC(=O)N1CCN(c2ccc(Cl)cc2)CC1	16	.	.	.	.
COc1ccccc1/C=C/C(=O)Nc1cccc(C(C)=O)c1	.	.	.	60	.
CCOc1ccc(NC(=NCc2ccc3c(c2)OCO3)SC2CC(=O)N(c3ccc(C(=O)O)cc3)C2=O)cc1 (stereo not given)	.	37.5	.	.	51.1
CCC(C)NC(C(=O)Nc1ccc(Cl)c([N+](=O)[O-])c1)c1ccccc1 (stereo not given)	.	.	.	.	.
COc1cc(OC)c2c(=O)cc(-c3ccccc3)oc2c1	.	.	.	44	.
COc1ccc(CNC(=O)c2ccc3ccccc3n2)cc1OC	.	45	.	52	.
Cc1cc2c(cc1C)CSC(c1ccccc1O)SC2	.	59.3	.	.	.
COC(=O)CSCC(=O)Nc1nnc(-c2cccc(C)c2)s1	.	.	.	.	.
O=C(COC(=O)c1ccccc1C(=O)OCC(=O)NCCc1c[nH]c2ccccc12)NCCc1c[nH]c2ccccc12	/	.	.	68	58
CN1CCN(S(=O)(=O)c2cccc(C(=O)Nc3ccccc3N3CCCC3)c2)CC1	.	.	.	.	.
CC(C)c1ccc(NNC(=O)C2CCC2)cc1	.	.	.	.	.
SMILES	GPR7 antagonist	CHO parental Ca	MPTP block	OX1R antag-1	OX1R antag-2
Cc1ccc(/C=C/c2ccc(N(C)C)cc2)[n+](C)c1	.	.	.	39	.
Cc1ccc(CN2CCCN(Cc3ccc(F)cc3Cl)S2(=O)=O)cc1	.	47	.	.	.
O=S(=O)(c1cccs1)N1CCN(c2ccnc3cc(Cl)ccc23)CC1	.	.	.	.	.
COC(=O)[C@]12CCCCC=C1N(CCC1=CCCCC1)C(=O)[C@H](CC(=O)NCCc1ccccc1OC)C2	/	/	.	/	/
O=C(Cc1cccc(NC(=O)C2CCCN(C(=O)C3CCCCC3)C2)c1)Nc1cccc(C(=O)N2CCOCC2)c1 (stereo not given)	/	/	.	/	/
C=C1c2cccc(O)c2C(O)=C2C(=O)[C@]3(O)C(O)=C(C(N)=O)C(=O)[C@@H](N(C)C)[C@@H]3[C@@H](O)[C@H]12	.	.	.	.	.
COc1ccc2cc(CCNS(=O)(=O)c3c(C)cc(C)cc3C)c(=O)[nH]c2c1	.	.	.	76	.
O=C(/C=C/c1ccccc1)c1ccc(NC2=NCCCS2)cc1	.	.	.	.	.
CCC(Sc1nc2ccc(C)cc2[nH]1)C(=O)O (stereo not given)	.	.	.	.	.
CCN1C(c2ccc(F)cc2)=CS/C1=C(/C#N)c1nnc2n1-c1ccccc1SC2	/	/	.	/	/

Assay outcomes deposited in PubChem BioAssay by several laboratories.
